Results published in ChEMBL document CHEMBL2203146, “Search for anticonvulsant and analgesic active derivatives of dihydrofuran-2(3H)-one” (Bioorg Med Chem, 2012).
Active and inactive are the calls of the source.

Key:
Mus musculus [1] = experiment: Neurotoxicity in albino CF1 mouse assessed as minimal motor impairment at 100 mg/kg, ip after 4 hrs by rotorod test; format: toxicity, organism-based; parameters: dose 100 mg/kg, route intraperitoneal; conditions: in vivo
Outline: (§1)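 Rotarod in male CF No. 1 mice after ip dosing (30, 100, 300 mg/kg; saline or 0.5% methylcellulose) at 15–240 min. Knurled plastic rod, 1-inch diameter, 6 rpm. Toxicity means failing to stay on for 1 min on three successive attempts. Recorded as toxic/tested.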

Mus musculus [2] = experiment: Anticonvulsant activity in albino CF1 mouse assessed as protection against maximal electroshock-induced seizures at 100 mg/kg, ip after 0.25 hr; format: functional, organism-based; parameters: dose 100 mg/kg
Outline: (§2)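 Male albino CF No. 1 mice (18–25 g) dosed ip at 30, 100 and 300 mg/kg in saline or 0.5% methylcellulose, tested 15, 30, 60 and 240 min after dosing. Maximal electroshock seizures elicited with 60-cycle alternating current. Scored as animals protected/animals tested, small qualitative groups.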

Mus musculus [3] = experiment: Anticonvulsant activity in albino CF1 mouse assessed as protection against subcutaneous metrazol-induced seizures at 30 to 300 mg/kg, ip after 0.5 to 4 hrs; format: functional, organism-based
Outline: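 CF No. 1 male mice dosed ip at 30, 100 or 300 mg/kg (saline or 0.5% methylcellulose), then given pentetrazole 85 mg/kg sc as 0.5% solution in posterior midline. Watched 30 min. Protection means no threshold seizure (single clonic spasm episode of at least 5 s). Expressed as protected/tested.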

Mus musculus [4] = experiment: Neurotoxicity in albino CF1 mouse assessed as minimal motor impairment at 300 mg/kg, ip after 4 hrs by rotorod test; format: toxicity, organism-based; parameters: dose 300 mg/kg, route intraperitoneal; conditions: in vivo; outline: as §1
Mus musculus [5] = experiment: Neurotoxicity in albino CF1 mouse assessed as minimal motor impairment at 100 mg/kg, ip after 0.5 hr by rotorod test; format: toxicity, organism-based; parameters: dose 100 mg/kg, route intraperitoneal; conditions: in vivo; outline: as §1
Mus musculus [6] = experiment: Anticonvulsant activity in albino CF1 mouse assessed as protection against maximal electroshock-induced seizures at 100 mg/kg, ip after 0.5 hr; format: functional, organism-based; parameters: dose 100 mg/kg; outline: as §2
Mus musculus [7] = experiment: Anticonvulsant activity in albino CF1 mouse assessed as protection against maximal electroshock-induced seizures at 100 mg/kg, ip after 1 hr; format: functional, organism-based; parameters: dose 100 mg/kg; outline: as §2
Mus musculus [8] = experiment: Neurotoxicity in albino CF1 mouse assessed as minimal motor impairment at 100 mg/kg, ip after 0.25 hr by rotorod test; format: toxicity, organism-based; parameters: dose 100 mg/kg, route intraperitoneal; conditions: in vivo; outline: as §1
Mus musculus [9] = experiment: Neurotoxicity in albino CF1 mouse assessed as minimal motor impairment at 100 mg/kg, ip after 1 hr by rotorod test; format: toxicity, organism-based; parameters: dose 100 mg/kg, route intraperitoneal; conditions: in vivo; outline: as §1
Mus musculus [10] = experiment: Anticonvulsant activity in albino CF1 mouse assessed as protection against maximal electroshock-induced seizures at 300 mg/kg, ip after 4 hrs; format: functional, organism-based; parameters: dose 300 mg/kg; outline: as §2
Mus musculus [11] = experiment: Anticonvulsant activity in albino CF1 mouse assessed as protection against maximal electroshock-induced seizures at 300 mg/kg, ip after 0.5 hr; format: functional, organism-based; parameters: dose 300 mg/kg; outline: as §2
Mus musculus [12] = experiment: Neurotoxicity in albino CF1 mouse assessed as minimal motor impairment at 300 mg/kg, ip after 0.5 hr by rotorod test; format: toxicity, organism-based; parameters: dose 300 mg/kg, route intraperitoneal; conditions: in vivo; outline: as §1
Mus musculus [13] = experiment: Anticonvulsant activity in albino CF1 mouse assessed as protection against maximal electroshock-induced seizures at 100 mg/kg, ip after 4 hrs; format: functional, organism-based; parameters: dose 100 mg/kg; outline: as §2
Mus musculus [14] = experiment: Analgesic activity in albino CF1 mouse assessed as inhibition of heat-induced paw licking or jumping behaviour administered after 30 mins prior heat challenge by hot plate method; format: functional
Mus musculus [15] = experiment: […] activity in ip dosed albino CF1 mouse assessed as inhibition of phenylbenzoquinone-induced writhing administered after 30 mins prior challenge; format: functional
Outline: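 Male Albino Swiss (CD-1) mice, 6-8 per dose. Compound given ip in 0.5% methylcellulose. 30 min later, 0.25 ml of 0.02% phenylbenzoquinone injected. After 5 min, writhes counted over 10 min. % effect = (vehicle mean − drug mean)/vehicle mean × 100. ED50 derived; Student's t-test.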

Mus musculus [16] = experiment: Anesthetic activity in albino CF1 mouse assessed as latency in response to thermal stimuli administered as 1% solution, sc measured after 15 mins by modified tail immersion test; format: functional
Outline: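 Male Albino Swiss (CD-1) mice, 6-8 per group, tested at 1% and 2% compound concentration. Tail distal 3 cm immersed in water at 50 ± 0.5 °C 15 min after treatment. Tail-withdrawal latency recorded with a 20 s cutoff. Value is % difference in latency vs vehicle-treated mice. Mean ± SEM, Student's t-test.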

Mus musculus [17] = experiment: Anesthetic activity in […] assessed as latency in response to thermal stimuli administered as 2% solution, sc measured after 15 mins by modified tail immersion test; format: functional, albino CF1

SMILES	Activity (Mus musculus [1])	Activity (Mus musculus [2])	Activity (Mus musculus [3])	Activity (Mus musculus [4])	Activity (Mus musculus [5])	Activity (Mus musculus [6])	Activity (Mus musculus [7])	Activity (Mus musculus [8])	Activity (Mus musculus [9])	Activity (Mus musculus [10])	Activity (Mus musculus [11])	Activity (Mus musculus [12])	Activity (Mus musculus [13])	ED50 (Mus musculus [14]) [mg/kg]	ED50 (Mus musculus [15]) [mg/kg]	Activity (Mus musculus [16]) [%]	Activity (Mus musculus [17]) [%]
C/C(NCc1ccccc1)=C1\CCOC1=O	Non-toxic	inactive	inactive	Non-toxic	Non-toxic	inactive	inactive	Non-toxic	Non-toxic	inactive	Active	Non-toxic	inactive	–	–	–	–
COc1ccc(CCN/C(C)=C2/CCOC2=O)cc1OC	Non-toxic	inactive	inactive	Non-toxic	Non-toxic	inactive	inactive	Non-toxic	Non-toxic	inactive	Active	Non-toxic	inactive	–	–	–	–
Cc1cccc(C)c1NC1CCOC1=O (configuration not stated)	Non-toxic	–	inactive	Non-toxic	Non-toxic	inactive	–	–	–	inactive	inactive	Non-toxic	inactive	–	–	–	–
CC1CC(N2CCN(c3ccccc3)CC2)C(=O)O1 (mixture of isomers)	Non-toxic	inactive	inactive	Non-toxic	Non-toxic	inactive	inactive	Non-toxic	Non-toxic	inactive	Active	Toxic	inactive	–	–	–	–
CC1CC(NCc2ccccc2)C(=O)O1.Cl (mixture of isomers)	Non-toxic	–	inactive	Non-toxic	Non-toxic	inactive	–	–	–	inactive	inactive	Non-toxic	inactive	–	–	–	–
O=C1OCCC1N1C(=O)c2ccccc2C1=O (racemic)	Non-toxic	–	inactive	Non-toxic	Toxic	inactive	–	–	–	inactive	inactive	Toxic	inactive	33.9	4.5	–	–
Cl.O=C1OCCC1N1CCOCC1 (racemic)	Non-toxic	–	inactive	Non-toxic	Non-toxic	inactive	–	–	–	inactive	inactive	Toxic	inactive	9.9	5.4	–	–
COc1ccccc1N1CCN(C2CCOC2=O)CC1 (racemic)	Non-toxic	inactive	inactive	Non-toxic	Non-toxic	inactive	inactive	Non-toxic	Non-toxic	inactive	Active	Toxic	inactive	0.7	0.3	97	152
COc1cccc(N2CCN(C3CCOC3=O)CC2)c1 (racemic)	Non-toxic	–	inactive	Non-toxic	Non-toxic	inactive	–	–	–	inactive	Active	Non-toxic	inactive	3.2	3	6	75
COc1ccc(N2CCN(C3CCOC3=O)CC2)cc1 (racemic)	Non-toxic	–	inactive	Non-toxic	Non-toxic	inactive	–	–	–	inactive	inactive	Non-toxic	inactive	32.5	9.6	-3	49
O=C1OCCC1N1CCN(c2ccc(F)cc2)CC1 (racemic)	Toxic	–	inactive	Toxic	Toxic	inactive	–	–	–	inactive	inactive	Toxic	inactive	–	–	–	–
O=C1CC(N2CCN(c3ccccc3)CC2)CO1 (racemic)	Non-toxic	–	inactive	Non-toxic	Toxic	inactive	–	–	–	inactive	inactive	Toxic	inactive	–	–	–	–
O=C1OCCC1N1CCC(Cc2ccccc2)CC1 (racemic)	Non-toxic	inactive	inactive	Toxic	Non-toxic	inactive	inactive	Non-toxic	Non-toxic	inactive	Active	Toxic	inactive	–	–	–	–
Cl.O=C1OCCC1NCc1ccccc1 (racemic)	Non-toxic	–	inactive	Non-toxic	Non-toxic	inactive	–	–	–	inactive	inactive	Non-toxic	inactive	4.3	2.4	1	64
COc1ccc(CNC2CCOC2=O)cc1.Cl (racemic)	Non-toxic	–	inactive	Non-toxic	Non-toxic	inactive	–	–	–	inactive	inactive	Non-toxic	inactive	–	–	–	–
O=C1OCCC1NCc1ccccc1C(F)(F)F (racemic)	Non-toxic	–	inactive	Non-toxic	Non-toxic	inactive	–	–	–	inactive	inactive	Non-toxic	inactive	–	–	–	–
COc1cc2c(cc1OC)CN(C1CCOC1=O)CC2 (racemic)	Non-toxic	–	inactive	Non-toxic	Non-toxic	inactive	–	–	–	inactive	inactive	Non-toxic	inactive	39.8	6.1	–	–
CC(=O)Oc1ccccc1C(=O)O [ASPIRIN]	–	–	–	–	–	–	–	–	–	–	–	–	–	–	39.2	–	–
CCN(CC)CC(=O)Nc1c(C)cccc1C [LIDOCAINE]	–	–	–	–	–	–	–	–	–	–	–	–	–	–	–	132	173
Cc1cccc(C)c1NC(=O)C1CCCCN1C (configuration not stated) [MEPIVACAINE]	–	–	–	–	–	–	–	–	–	–	–	–	–	–	–	95	117
CN1CC[C@]23c4c5ccc(O)c4O[C@H]2[C@@H](O)C=C[C@H]3[C@H]1C5 [MORPHINE]	–	–	–	–	–	–	–	–	–	–	–	–	–	3.4	2.4	–	–
